Source: article PMC7745057 (Translational Oncology, 2020)

Key:
[1] = tested on: PC-9 (Del19); settings: read-out: potency against Del19 (measure not given); ref [20]; cited from earlier work
[2] = tested on: LOVO (wild-type EGFR); settings: read-out: potency in wild-type EGFR cell line (measure not given); ref [20]; cited from earlier work
[3] = tested on: H1975 (T790M); settings: read-out: potency against T790M (measure not given); ref [20]; cited from earlier work
[4] = tested on: H1975 (L858R T790M); experiment: Cell proliferation assay; type: cell-based; settings: Homo sapiens, NCI-H1975, 72 h
[5] = Tolerability in xenograft studies; type: in vivo, BALB/c nude mouse; settings: HCC827, PC-9 and exon 20 insertion xenograft models
[6] = tested on: H1975 cells; experiment: Cell cycle analysis; type: cell-based, human; settings: 1 nmol/L, 24 h
Method in brief: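 H1975 cells plated at 2 × 10⁵ per well and allowed to adhere, then exposed to 1 nmol/L test compound for 24 h. Cells fixed in 75% ethanol at −20 °C overnight, washed in PBS, and stained with DNA staining solution for 30 min at room temperature in the dark. DNA content analysed immediately by flow cytometry; n = 3.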

[7] = tested on: H1975 (L858R T790M) xenografts; experiment: H1975 subcutaneous xenograft study; type: in vivo, BALB/c nude mouse; settings: BEBT-109 30 and 60 mg/kg
[8] = tested on: HCC827 (Del19) xenografts; experiment: HCC827 subcutaneous xenograft study; type: in vivo, BALB/c nude mouse; settings: BEBT-109 60 mg/kg, osimertinib 25 mg/kg (MTD doses)
Method in brief: (§1)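 Female BALB/c nude mice, 7–8 weeks old, inoculated subcutaneously in the right armpit with 2–5 × 10⁶ cells/ml in 0.1 ml PBS (PC-9 in 50% matrigel). Randomised at n = 8 per group; oral test compound started at 200–300 mm³. Tumors measured by caliper, with V = length × width²/2; survival followed after treatment.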

[9] = tested on: EGFR A767_V769dupASV-driven Ba/F3 tumor model; experiment: Ba/F3 EGFR A767_V769dupASV xenograft study; type: in vivo, BALB/c nude mouse; settings: BEBT-109 40 mg/kg bid, osimertinib 20 mg/kg qd (MTD doses), 14 days, n = 8
[10] = tested on: EGFR wild-type cell lines (H460, Calu-6 and LOVO) and EGFR-deficient Ba/F3 cells; experiment: Cell proliferation assay, summary over the panel; type: cell-based; settings: read-out: mean IC50 values
[11] = tested on: PC-9 (Del19) xenografts; experiment: PC-9 subcutaneous xenograft study; type: in vivo, BALB/c nude mouse; settings: BEBT-109 60 mg/kg, osimertinib 25 mg/kg (MTD doses)
Method in brief: as §1

C=CC(=O)Nc1cc(Nc2nccc(-c3c[nH]c4ccccc34)n2)c(OC)cc1N(C)CCN(C)C [AZ5104]
IC50 [1]: 2 nM
IC50 [2]: 33 nM
IC50 [3]: 2 nM

C=CC(=O)Nc1cc(Nc2nccc(-c3cn(C)c4ccccc34)n2)c(OC)cc1N(C)CCN(C)C [Osimertinib]
IC50 [4]: 3.9 nM
body weight [5]: Neither drug caused significant body weight loss
effect on cell-cycle progression [6]: did not change the cell cycle profile
host mice survival post treatment ([7]; osimertinib 25 mg/kg): > 30 days
tumor regression ([7]; osimertinib 25 mg/kg (MTD), daily, four weeks): complete H1975 tumor regression
tumor regression [8]: complete tumor regression
tumor growth [9]: sustained tumor regression was not observed
IC50 [10]: > 1000 nM
tumor regression [11]: complete tumor regression
